Assay results from publication PMC11638133 (Journal of Veterinary Internal Medicine, 2024).

Experiments:
[1] = Plasma pharmacokinetics of active drug metabolites after oral CARDALIS®; format: in vivo, beagle dogs; settings: linear mixed model, AUC over the first 24 hours, natural logarithmic scale
How it was run: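 Healthy purpose-bred beagles, 6 per group, were fed a low-sodium diet for 5 days, then given an oral ACE-inhibitor/mineralocorticoid-antagonist combination for 14 days at 0.25+2 mg/kg q24h, 0.25+2 mg/kg q12h or 0.5+4 mg/kg q12h. Serial Day-13 plasma was stored at −80°C, and three active metabolites were measured by LC-MS/MS. […] Dose–AUC used a linear mixed model (dog random effect, ln scale).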

[2] = test system: renin‐angiotensin‐aldosterone system (RAAS); settings: cited from earlier work
[3] = test system: renin‐angiotensin‐aldosterone system (RAAS); settings: 2 mg/kg PO q24h vs 4 mg/kg PO q24h, monotherapy; cited from earlier work
[4] = highest dose 4 times higher than lowest dose of benazepril

O=C(O)CN1C(=O)[C@@H](N[C@@H](CCc2ccccc2)C(=O)O)CCc2ccccc21 [Benazeprilat, benazeprilat]
increase in AUC for a 1 mg increase in dose [1]: 1.99 ng·h/mL

C[C@]12CCC(=O)C=C1C=C[C@@H]1[C@@H]2CC[C@@]2(C)[C@H]1CC[C@@]21CCC(=O)O1 [Canrenone, canrenone]
increase in AUC for a 1 mg increase in dose [1]: 1.54 units

CS[C@@H]1CC2=CC(=O)CC[C@]2(C)[C@H]2CC[C@@]3(C)[C@@H](CC[C@@]34CCC(=O)O4)[C@H]12 [TMS, 7‐alpha‐thiomethylspironolactone]
increase in AUC for a 1 mg increase in dose [1]: 1.50 units

CCOC(=O)[C@H](CCc1ccccc1)N[C@H]1CCc2ccccc2N(CC(=O)O)C1=O [benazepril]
difference in mean ACE‐S between the highest and lowest doses [2, 4]: −59%
difference in mean Ang1‐7 between the highest and lowest doses [2, 4]: +47%
difference in mean AngII between the highest and lowest doses [2, 4]: −38%
lower values of AngII ([2]; highest dose studied (0.5 mg/kg) compared to the lowest dose studied (0.125 mg/kg)): 38%

CC(=O)S[C@@H]1CC2=CC(=O)CC[C@]2(C)[C@H]2CC[C@@]3(C)[C@@H](CC[C@@]34CCC(=O)O4)[C@H]12 [spironolactone]
Dose-dependent differences in RAAS metabolites (including aldosterone) [3]: no dose‐dependent differences in RAAS metabolites (including aldosterone)
